The values that follow come from ChEMBL document CHEMBL5096209, “Structure-Activity Studies of 3,9-Diazaspiro[5.5]undecane-Based γ-Aminobutyric Acid Type A Receptor Antagonists with Immunomodulatory Effect” (J Med Chem, 2021).

Experiment [1] has as its target GABA-A receptor; anion channel. The experiment is described as follows: Displacement of [3H]-muscimol from rat cortical synaptic membrane GABAA receptor assessed as inhibition constant by microscint-scintillation method. The class given is cell membranes, Cortex. In short, it runs like this: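 Rat cortical synaptic membranes, washed repeatedly in 50 mM Tris-HCl pH 7.4, 70–80 μg protein. Incubated at 0 °C with 5 nM [3H]-muscimol (final) and a range of test concentrations, then filtered and counted by scintillation. Nonspecific binding defined with 1.0 mM GABA. IC50 converted to Ki by Cheng–Prusoff, triplicate, three independent experiments.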
In general terms: Displacement assays read how much labelled ligand stays bound in the presence of the test substance.

Experiment [2] deals with Gamma-aminobutyric acid receptor subunit alpha-4/beta-1/delta (Homo sapiens, UniProt O14764+P18505+P48169). The experiment in a line: Antagonist activity at human alpha4beta1delta GABAA receptor expressed in HEK293 Flp-In cells by FMP assay. The following applies: for IC50: read-out: pIC50 (converted). Type of experiment: cell-based, Flp-In-293. The method in brief: (§1)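 HEK293 Flp-In cells stably expressing human δ subunit, transiently transfected with human α and β subunits (1:1) to form αβδ receptors. Read-out is the FLIPR membrane potential dye ΔRFU, baseline to peak/plateau, with GABA EC80 as agonist. Four-parameter fit of concentration–inhibition curves gives IC50, from at least three independent experiments.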
Chain of Gamma-aminobutyric acid receptor subunit alpha-4/beta-1/delta (P48169 whole entry): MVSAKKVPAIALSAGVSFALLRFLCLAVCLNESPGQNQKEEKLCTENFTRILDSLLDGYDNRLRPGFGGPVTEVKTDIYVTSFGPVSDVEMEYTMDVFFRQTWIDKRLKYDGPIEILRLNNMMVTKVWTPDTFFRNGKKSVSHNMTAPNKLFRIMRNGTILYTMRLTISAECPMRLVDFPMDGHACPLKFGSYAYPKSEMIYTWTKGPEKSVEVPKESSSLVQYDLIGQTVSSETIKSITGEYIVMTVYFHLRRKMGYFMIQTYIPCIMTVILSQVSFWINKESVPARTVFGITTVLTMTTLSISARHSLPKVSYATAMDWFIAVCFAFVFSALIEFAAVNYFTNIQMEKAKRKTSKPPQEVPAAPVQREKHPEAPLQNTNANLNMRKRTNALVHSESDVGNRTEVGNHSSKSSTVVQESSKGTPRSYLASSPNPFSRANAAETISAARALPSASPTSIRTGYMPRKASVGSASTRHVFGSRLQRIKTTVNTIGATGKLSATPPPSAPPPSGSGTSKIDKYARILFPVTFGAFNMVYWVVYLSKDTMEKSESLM
Chain of Gamma-aminobutyric acid receptor subunit alpha-4/beta-1/delta (O14764 whole entry): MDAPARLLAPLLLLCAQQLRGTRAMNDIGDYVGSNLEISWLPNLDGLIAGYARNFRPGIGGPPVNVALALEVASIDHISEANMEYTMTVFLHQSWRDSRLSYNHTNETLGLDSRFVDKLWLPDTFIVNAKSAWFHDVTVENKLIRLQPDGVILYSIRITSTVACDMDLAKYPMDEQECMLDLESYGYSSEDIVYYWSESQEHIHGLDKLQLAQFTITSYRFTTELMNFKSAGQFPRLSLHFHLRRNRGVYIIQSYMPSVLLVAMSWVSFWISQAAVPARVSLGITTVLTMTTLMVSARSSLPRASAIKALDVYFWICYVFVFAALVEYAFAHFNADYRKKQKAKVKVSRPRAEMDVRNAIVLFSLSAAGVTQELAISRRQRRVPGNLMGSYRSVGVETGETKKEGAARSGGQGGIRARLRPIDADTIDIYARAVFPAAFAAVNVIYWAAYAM
Chain of Gamma-aminobutyric acid receptor subunit alpha-4/beta-1/delta (P18505 whole entry): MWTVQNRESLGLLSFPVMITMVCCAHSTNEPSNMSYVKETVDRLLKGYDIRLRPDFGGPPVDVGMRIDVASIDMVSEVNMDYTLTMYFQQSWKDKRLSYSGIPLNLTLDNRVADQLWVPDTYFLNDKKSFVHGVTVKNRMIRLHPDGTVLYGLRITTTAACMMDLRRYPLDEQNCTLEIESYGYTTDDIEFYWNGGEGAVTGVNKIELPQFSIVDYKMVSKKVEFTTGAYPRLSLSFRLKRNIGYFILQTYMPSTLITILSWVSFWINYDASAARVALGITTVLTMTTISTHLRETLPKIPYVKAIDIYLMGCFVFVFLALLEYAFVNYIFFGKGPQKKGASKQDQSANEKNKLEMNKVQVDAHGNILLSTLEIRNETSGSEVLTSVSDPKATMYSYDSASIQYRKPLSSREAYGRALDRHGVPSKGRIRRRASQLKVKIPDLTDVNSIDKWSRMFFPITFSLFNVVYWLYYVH

The subject of experiment [3] is GABAA receptor α4β2δ (human). The experiment in a line: Antagonist activity at human alpha4beta2delta GABAA receptor expressed in HEK293 Flp-In cells by FMP assay. The following applies: for IC50: Homo sapiens, Flp-In-293, read-out: pIC50 (converted); for pIC50: flp-in-293.
The target of experiment [4] is T1, GABA A receptor alpha-3/beta-2/gamma-2 (Homo sapiens, UniProt P18507+P34903+P47870).
T1 sequence (P47870 whole entry): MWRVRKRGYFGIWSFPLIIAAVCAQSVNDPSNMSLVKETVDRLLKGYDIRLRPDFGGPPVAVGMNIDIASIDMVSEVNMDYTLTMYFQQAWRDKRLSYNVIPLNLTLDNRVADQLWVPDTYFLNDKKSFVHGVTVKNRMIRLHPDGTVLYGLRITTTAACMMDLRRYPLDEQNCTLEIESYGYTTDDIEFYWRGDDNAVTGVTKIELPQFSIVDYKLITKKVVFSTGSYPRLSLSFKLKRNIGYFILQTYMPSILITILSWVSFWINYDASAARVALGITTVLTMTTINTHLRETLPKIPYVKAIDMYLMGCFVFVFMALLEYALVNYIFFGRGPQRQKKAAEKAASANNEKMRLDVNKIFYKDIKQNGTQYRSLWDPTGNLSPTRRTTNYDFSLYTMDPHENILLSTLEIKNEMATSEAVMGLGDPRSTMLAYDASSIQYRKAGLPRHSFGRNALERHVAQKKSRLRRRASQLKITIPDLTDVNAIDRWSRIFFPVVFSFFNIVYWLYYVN
T1 sequence (P18507 whole entry): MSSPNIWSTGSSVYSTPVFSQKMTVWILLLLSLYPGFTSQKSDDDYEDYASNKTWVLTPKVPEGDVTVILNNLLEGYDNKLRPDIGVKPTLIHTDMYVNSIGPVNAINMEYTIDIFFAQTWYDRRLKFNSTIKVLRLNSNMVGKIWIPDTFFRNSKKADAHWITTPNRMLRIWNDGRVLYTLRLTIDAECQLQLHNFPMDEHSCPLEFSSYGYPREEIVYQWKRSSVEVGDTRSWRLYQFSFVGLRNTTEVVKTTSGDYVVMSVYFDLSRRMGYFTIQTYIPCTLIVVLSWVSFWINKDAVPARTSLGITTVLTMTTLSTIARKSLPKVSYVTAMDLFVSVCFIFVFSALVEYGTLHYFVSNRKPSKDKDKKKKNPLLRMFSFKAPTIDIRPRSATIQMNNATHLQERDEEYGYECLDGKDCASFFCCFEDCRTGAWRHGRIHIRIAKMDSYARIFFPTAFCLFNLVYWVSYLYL
T1 sequence (P34903 whole entry): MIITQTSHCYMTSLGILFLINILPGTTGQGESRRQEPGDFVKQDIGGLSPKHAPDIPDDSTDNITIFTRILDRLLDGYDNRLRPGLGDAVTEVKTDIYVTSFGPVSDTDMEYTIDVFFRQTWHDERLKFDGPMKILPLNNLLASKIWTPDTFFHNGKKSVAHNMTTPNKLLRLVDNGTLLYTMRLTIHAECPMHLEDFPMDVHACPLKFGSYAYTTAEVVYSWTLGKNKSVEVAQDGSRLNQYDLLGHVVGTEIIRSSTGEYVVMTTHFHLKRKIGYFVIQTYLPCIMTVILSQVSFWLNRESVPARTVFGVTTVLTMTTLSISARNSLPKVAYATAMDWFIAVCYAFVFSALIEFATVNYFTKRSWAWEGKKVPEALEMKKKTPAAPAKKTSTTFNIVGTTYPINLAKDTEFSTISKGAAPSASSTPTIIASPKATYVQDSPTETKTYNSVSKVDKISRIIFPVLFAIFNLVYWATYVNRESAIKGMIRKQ
The experiment in a line: Antagonist activity at human alpha3beta2gamma2 GABAA receptor expressed in HEK293 cells by FMP assay. The class given is cell-based. The following applies: for IC50: read-out: pIC50 (converted). In short, it runs like this:
(§2)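 Human αβγ2 receptors in HEK293 cells: α1β2γ2 stably expressed, other αβγ2 subtypes transiently transfected into HEK293 Flp-In background cells (α:β:γ 1:1:2). FLIPR membrane potential assay with ΔRFU baseline to peak/plateau and GABA EC80 as agonist. IC50 from a four-parameter fit, at least three independent experiments.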

Experiment [5] concerns the target T2, Gamma-aminobutyric acid receptor subunit alpha-5/beta-2/gamma-2 (Homo sapiens, UniProt P18507+P31644+P47870).
T2 sequence (P47870 whole entry): T1 sequence (P47870 whole entry)
T2 sequence (P18507 whole entry): T1 sequence (P18507 whole entry)
T2 sequence (P31644 whole entry): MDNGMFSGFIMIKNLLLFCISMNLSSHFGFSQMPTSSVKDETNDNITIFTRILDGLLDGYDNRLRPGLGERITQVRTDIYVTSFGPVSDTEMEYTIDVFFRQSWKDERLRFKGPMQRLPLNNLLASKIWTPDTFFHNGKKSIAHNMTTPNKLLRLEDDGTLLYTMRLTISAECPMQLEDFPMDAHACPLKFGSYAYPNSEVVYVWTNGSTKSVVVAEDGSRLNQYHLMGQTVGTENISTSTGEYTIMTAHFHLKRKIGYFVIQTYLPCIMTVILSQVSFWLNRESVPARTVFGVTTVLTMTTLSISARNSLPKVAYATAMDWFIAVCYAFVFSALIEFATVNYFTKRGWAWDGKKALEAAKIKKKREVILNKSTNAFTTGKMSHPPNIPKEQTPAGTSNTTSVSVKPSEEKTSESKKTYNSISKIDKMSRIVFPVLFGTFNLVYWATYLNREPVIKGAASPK
The experiment is described as follows: Antagonist activity at human alpha5beta2gamma2 GABAA receptor expressed in HEK293 cells by FMP assay. The class given is cell-based. To be noted: for IC50: read-out: pIC50 (converted). In short, it runs like this: as §2

Experiment [6] can be described thus: Antagonist activity at recombinant human alpha6beta2delta GABAA receptor expressed in HEK293 Flp-In cells by FMP assay. The class given is cell-based, Flp-In-293. To be noted: for IC50: Homo sapiens, Flp-In-293, read-out: pIC50 (converted); for pIC50: flp-in-293. The method in brief: as §1
Experiment [7] addresses T2, Gamma-aminobutyric acid receptor subunit alpha-5/beta-2/gamma-2. The experiment is described as follows: Antagonist activity at human alpha5beta2gamma2 GABAA receptor expressed in HEK cells by FMP assay. Type of experiment: cell-based. To be noted: for IC50: read-out: pIC50 (converted). The method in brief: as §2

Molecules are shown by their SMILES. pIC50, pKi: −log10 of the molar value.

For orientation: pKi means the Ki on a negative log10 scale, so that one unit is a factor of ten. Usually pIC50 stands for the negative decadic logarithm of the IC50, by convention in mol/L. Take `Cc1cccc(C(=O)N2CCC3(CCNCC3)CC2)c1`: the pKi in experiment [1] is 6.74. In addition, the pIC50 in experiment [2] is 6.71; in experiment [3], 6.60; in experiment [4], 6.25; in experiment [5] it was 6.27. For the same compound, the IC50 in experiment [2] is 182 nM; in experiment [3], 251 nM; in experiment [4], 501 nM; in experiment [5], 537 nM.

`CC(=O)Nc1cccc(C(=O)N2CCC3(CCNCC3)CC2)c1`: in experiment [6], the IC50 is 4170 nM and the pIC50 is 5.38. In addition, in experiment [7], the pIC50 is 6.23 and the IC50 is 589 nM.

Turning to `Cc1ccc(C(=O)N2CCC3(CCNCC3)CC2)cc1`, in experiment [1], the pKi is 6.28. For the same compound, the pIC50 in experiment [2] was 5.89; in experiment [3] it was 5.67; in experiment [4], 5.45; in experiment [5] it was 5.82. In addition, the IC50 was 1260 nM in experiment [2], 2140 nM in experiment [3], 3240 nM in experiment [4] and 1450 nM in experiment [5].

Regarding `O=C(Nc1cccc(C(=O)N2CCC3(CCNCC3)CC2)c1)c1cccs1`, in experiment [6], the IC50 is 331 nM and the pIC50 was 6.48. In addition, in experiment [7], the pIC50 was 7.29 and the IC50 is 51.3 nM.
